The values below come from PubChem BioAssay.

The structures appear in SMILES notation. Active and inactive are the calls of the source.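 The calls were made as follows, unless noted: active = viability at or below 10% of carrier control in both of two separate runs; inconclusive = viability at or below 10% in only one of the two runs; inactive = the rest.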

Experiment [1] in a line: reducers of endogenous Her2 protein level, primary screen, SKBR3 breast tumor cells, AlphaScreen, ATP viability (AID 461;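 active = Her2 level under about 52% in both replicate screens, with viability over 70% of control, limit read from the data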;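 as to Her2 level: lower value means less Her2 protein in the cells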;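 as to viability: percent of carrier control wells set as 100% viability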). As to conditions: 18-24 h, measured here: SKBR3 viability, ATP luminescence, at 10 µM.
Experiment [2] deals with Receptor tyrosine-protein kinase erbB-2 (Homo sapiens) (UniProt P04626). The description is as above. As to conditions: 18-24 h, at 10 µM, stronger effect = lower value.
The nature of experiment [3]: SK-BR-3 cell growth inhibitors, pilot screen, 24 h, human (AID 572).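 Also: compound exposure lasted between 18 and 24 h rather than exactly 24 h; 100% = carrier-treated control wells.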 The note with it: SK-BR-3 viability, CellTiter-Glo luminescence, at 10 µM, stronger effect = lower value.
Experiment [4] in a line: HUVEC growth inhibition – cell-based, human, primary screen (AID 575;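 active = viability at or below 30% in both replicate assays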;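 also: 100% = median of untreated cell wells with 0.1% DMSO on each plate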). As to conditions: HUVEC proliferation, CellTiter-Glo luminescence, 72 h; at 10 µM; stronger effect = lower value. The method, boiled down: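 Test system: primary human umbilical vein endothelial cells; medium: endothelial basal medium with 2% FBS plus growth supplements; dosing: 10 µM compound only; times: 72 h treatment at 37 °C; signal: CTG luminescence; read-out: % viability relative to median vehicle-well signal on each plate; control set: vehicle and MePR control wells; plate: 384-well, collagen-coated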

A short description of experiment [5]: growth inhibitors of H69AR lung tumor, primary screen, human, duplicate replicates (AID 580;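 active = viability at or under a set limit in both replicates, limit being median viability minus 3 SD, cut at about 48% in these data, passing the limit was not always enough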;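 also: 100% = mean luminescence of untreated wells and 0% = no signal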). As to conditions: H69AR lung tumor cells viability, ATP luminescence, 72 h; at 10 µM; stronger effect = lower value.
Experiment [6] in a line: reversal of MRP1-mediated doxorubicin resistance, pilot screen, H69AR cells, doxorubicin co-treatment (AID 601;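 active = viability loss from added drug above about 55%, and viability with drug at most 40%, in both replicates, limit read from the data, passing the limit was not always enough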). As to conditions: CellTiter-Glo, 72 h, at 10 µM; for differential viability (reversal): stronger effect = higher value.
A short description of experiment [7]: 384-well plate pilot, post-Golgi transport modulator project, inhibition of yeast transport mutant growth (AID 636; in the data active = inhibition above about 31%). As to conditions: absorbance 615 nm, about 18 h, stronger effect = higher value.
Experiment [8] is described as follows: growth suppression of yeast trafficking mutant, preliminary HTS, modulators of trafficking downstream of Golgi apparatus project, 1536-format plate, OD 615 nm (AID 637; in the data active = inhibition above about 30%). As to conditions: yeast transport mutant growth, absorbance 615 nm, 18 h; stronger effect = higher value.
[9] abbreviates: H69AR cells + 2 uM doxorubicin, measured here: viability with 2 uM doxorubicin, stronger effect = lower value.
[10] abbreviates: H69AR cells, compound alone cytotoxicity.

Sequence of Receptor tyrosine-protein kinase erbB-2 (Homo sapiens) (P04626 whole entry, looked up): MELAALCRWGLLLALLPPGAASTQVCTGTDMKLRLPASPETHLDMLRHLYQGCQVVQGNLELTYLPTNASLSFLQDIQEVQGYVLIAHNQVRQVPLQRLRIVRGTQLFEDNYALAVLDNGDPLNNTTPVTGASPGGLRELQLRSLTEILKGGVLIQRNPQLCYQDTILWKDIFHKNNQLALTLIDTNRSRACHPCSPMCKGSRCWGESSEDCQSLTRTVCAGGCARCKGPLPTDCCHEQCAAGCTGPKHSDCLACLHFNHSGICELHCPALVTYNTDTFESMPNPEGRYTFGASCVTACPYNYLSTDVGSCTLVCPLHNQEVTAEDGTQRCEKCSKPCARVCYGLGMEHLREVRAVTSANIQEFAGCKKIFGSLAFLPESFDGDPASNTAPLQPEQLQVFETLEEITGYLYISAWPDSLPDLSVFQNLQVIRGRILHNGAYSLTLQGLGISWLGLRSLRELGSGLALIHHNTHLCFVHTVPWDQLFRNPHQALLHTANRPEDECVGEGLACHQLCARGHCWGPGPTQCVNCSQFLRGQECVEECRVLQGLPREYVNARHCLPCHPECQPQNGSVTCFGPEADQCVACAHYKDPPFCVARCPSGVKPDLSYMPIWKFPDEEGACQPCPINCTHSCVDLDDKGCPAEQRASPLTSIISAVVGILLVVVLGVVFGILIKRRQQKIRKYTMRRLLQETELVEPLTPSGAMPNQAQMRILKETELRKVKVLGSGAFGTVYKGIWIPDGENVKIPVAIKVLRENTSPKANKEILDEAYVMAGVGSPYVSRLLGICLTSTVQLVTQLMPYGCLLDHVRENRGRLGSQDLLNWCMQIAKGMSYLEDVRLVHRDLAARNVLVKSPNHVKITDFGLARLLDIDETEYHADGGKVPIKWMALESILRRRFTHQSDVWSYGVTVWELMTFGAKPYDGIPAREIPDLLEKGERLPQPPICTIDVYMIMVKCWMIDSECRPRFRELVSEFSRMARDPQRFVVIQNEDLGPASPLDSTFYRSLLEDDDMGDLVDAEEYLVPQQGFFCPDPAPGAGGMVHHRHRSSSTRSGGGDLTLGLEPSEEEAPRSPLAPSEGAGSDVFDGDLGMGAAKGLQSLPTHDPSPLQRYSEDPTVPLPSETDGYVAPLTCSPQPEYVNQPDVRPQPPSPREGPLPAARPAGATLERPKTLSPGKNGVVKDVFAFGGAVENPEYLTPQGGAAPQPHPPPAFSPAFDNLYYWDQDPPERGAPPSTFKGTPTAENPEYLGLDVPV

As to `N#CC(C(=O)CCN1C(=O)C2CC=CCC2C1=O)c1nc2ccccc2[nH]1` (stereo not given), the viability is 116% in experiment [1]; 116% (inactive) in experiment [3]; 95.9% (inactive) in experiment [4]; 91.1% (inactive) in experiment [5]; 87.2% in experiment [6] (setting [9]); 91.1% in experiment [6] (setting [10]). In addition, the Her2 level in experiment [2] was 98% (inactive). Moreover, the differential viability (reversal) in experiment [6] (H69AR cells + 2 uM doxorubicin) is 3.88% (inactive). The inhibition is -5.07% (inactive) in experiment [7] and 6.23% (inactive) in experiment [8].
For the molecule `CCN(CC)CCOC(=O)c1cccc(OC)c1`, the viability was 115% in experiment [1]; 115% (inactive) in experiment [3]; 96.9% (inactive) in experiment [4]; 90.2% (inactive) in experiment [5]; 94.4% in experiment [6] (setting [9]); 90.2% in experiment [6] (setting [10]). For the same molecule, the Her2 level in experiment [2] was 105% (inactive). Moreover, the differential viability (reversal) in experiment [6] (H69AR cells + 2 uM doxorubicin) is -4.21% (inactive). Further, the inhibition was -5.07% (inactive) in experiment [7] and -2.79% (inactive) in experiment [8].
As for `CCOC(=O)N1CCN(Cc2ccccc2F)CC1`, the viability in experiment [1] was 102%; in experiment [3] it was 102% (inactive); in experiment [4] it was 98.1% (inactive); in experiment [5], 85% (inactive); in experiment [6] (setting [9]) it was 87.2%; in experiment [6] (setting [10]), 85%. Also, the Her2 level in experiment [2] was 81% (inactive). Besides, the differential viability (reversal) in experiment [6] (H69AR cells + 2 uM doxorubicin) was -2.15% (inactive). For the same molecule, the inhibition is -7.33% (inactive) in experiment [7] and 2.3% (inactive) in experiment [8].
`Cc1cc2c(c(=O)o1)C(C13C=CC(CC1)C3)C(C#N)=C(N)O2` (stereo not given): the viability in experiment [1] is 124%; in experiment [3], 124% (inactive); in experiment [4] it was 90.1% (inactive); in experiment [5], 99.8% (inactive); in experiment [6] (setting [9]), 86.6%; in experiment [6] (setting [10]), 99.8%. Further, in experiment [2], the Her2 level was 94.5% (inactive). In addition, the differential viability (reversal) in experiment [6] (H69AR cells + 2 uM doxorubicin) was 13.2% (inactive). The inhibition in experiment [7] was -6.4% (inactive); in experiment [8], -5.97% (inactive).
For the molecule `O=C(Nc1cccc2ncccc12)c1ccc2c(c1)OCCO2`, the viability was 84% in experiment [1]; 84% (inactive) in experiment [3]; 100% (inactive) in experiment [4]; 104% (inactive) in experiment [5]; 92.1% in experiment [6] (setting [9]); 104% in experiment [6] (setting [10]). Moreover, the Her2 level in experiment [2] was 104% (inactive). In addition, the differential viability (reversal) in experiment [6] (H69AR cells + 2 uM doxorubicin) was 11.7% (inactive). The inhibition is -1.17% (inactive) in experiment [7] and -3% (inactive) in experiment [8].
For `Cn1c(CN2CCOCC2)nnc1SCC(=O)NCCc1ccccc1`, the viability in experiment [1] was 104%; in experiment [3], 104% (inactive); in experiment [4], 73.6% (inactive); in experiment [5], 91.8% (inactive); in experiment [6] (setting [9]) it was 80.4%; in experiment [6] (setting [10]), 91.8%. For the same molecule, the Her2 level in experiment [2] is 83% (inactive). The differential viability (reversal) in experiment [6] (H69AR cells + 2 uM doxorubicin) is 11.4% (inactive). In addition, the inhibition in experiment [7] was -2.08% (inactive); in experiment [8], -2.86% (inactive).
As for `O=C(O)CCC(=O)Nc1nc(-c2ccccc2)cs1`, the viability is 92% in experiment [1]; 92% (inactive) in experiment [3]; 98.5% (inactive) in experiment [4]; 91.3% (inactive) in experiment [5]; 96.1% in experiment [6] (setting [9]); 91.3% in experiment [6] (setting [10]). Also, the Her2 level in experiment [2] was 84.5% (inactive). Further, the differential viability (reversal) in experiment [6] (H69AR cells + 2 uM doxorubicin) is -4.88% (inactive). The inhibition in experiment [7] was -6.4% (inactive); in experiment [8], -1.48% (inactive).
On to `O=C1CSC(c2cn(-c3ccccc3)nc2-c2cccs2)N1CC1CCCO1` (stereo not given), for which the viability in experiment [1] is 102%; in experiment [3], 102% (inactive); in experiment [4], 71.9% (inactive); in experiment [5], 95.7% (inactive); in experiment [6] (setting [9]), 96.4%; in experiment [6] (setting [10]), 95.7%. The Her2 level in experiment [2] is 90% (inactive). In experiment [6] (H69AR cells + 2 uM doxorubicin), the differential viability (reversal) was -0.73% (inactive). In addition, the inhibition in experiment [7] was -2.11% (inactive); in experiment [8], 2.58% (inactive).
Take `COc1ccccc1CCNC(=O)C1CCCO1` (stereo not given): the viability in experiment [1] is 108%; in experiment [3] it was 108% (inactive); in experiment [4], 92.1% (inactive); in experiment [5], 98.9% (inactive); in experiment [6] (setting [9]), 91.7%; in experiment [6] (setting [10]), 98.9%. In experiment [2], the Her2 level is 97% (inactive). In experiment [6] (H69AR cells + 2 uM doxorubicin), the differential viability (reversal) is 7.17% (inactive). Moreover, the inhibition in experiment [7] is -6.18% (inactive); in experiment [8], -11.3% (inactive).
For the molecule `CCOC(=O)c1sc(NC(=O)COC(=O)Cn2cnc3ccccc32)c(C(=O)OCC)c1C`, the viability in experiment [1] was 96%; in experiment [3] it was 96% (inactive); in experiment [4], 68.4% (inactive); in experiment [5] it was 71.2% (inactive); in experiment [6] (setting [9]) it was 79.6%; in experiment [6] (setting [10]) it was 71.2%. In addition, the Her2 level in experiment [2] was 78% (inactive). Also, in experiment [6] (H69AR cells + 2 uM doxorubicin), the differential viability (reversal) is -8.35% (inactive). In addition, the inhibition is -0.26% (inactive) in experiment [7] and -4.44% (inactive) in experiment [8].
Consider `CC1CCN(c2oc(-c3cccc4ccccc34)nc2C#N)CC1`, for which the viability in experiment [1] was 104%; in experiment [3] it was 104% (inactive); in experiment [4], 81.7% (inactive); in experiment [5] it was 91.7% (inactive); in experiment [6] (setting [9]), 82.3%; in experiment [6] (setting [10]), 91.7%. In experiment [2], the Her2 level was 72.5% (inactive). Further, the differential viability (reversal) in experiment [6] (H69AR cells + 2 uM doxorubicin) was 9.42% (inactive). For the same molecule, the inhibition in experiment [7] was -5.53% (inactive); in experiment [8], -7.33% (inactive).
With `O=C(Cn1cnc2c(nnn2-c2ccc(F)cc2)c1=O)NCc1ccco1`, the viability in experiment [1] was 97%; in experiment [3] it was 97% (inactive); in experiment [4] it was 97.1% (inactive); in experiment [5], 84.8% (inactive); in experiment [6] (setting [9]), 85.7%; in experiment [6] (setting [10]), 84.8%. The Her2 level in experiment [2] was 74% (inactive). For the same molecule, in experiment [6] (H69AR cells + 2 uM doxorubicin), the differential viability (reversal) was -0.975% (inactive). The inhibition is -0.39% (inactive) in experiment [7] and -2.73% (inactive) in experiment [8].
Turning to `Cn1c(=O)c2c3c(sc2n2c(SCC(=O)c4ccc(Cl)cc4)nnc12)COC(C)(C)C3`, the viability in experiment [1] was 119%; in experiment [3], 119% (inactive); in experiment [4], 76.6% (inactive); in experiment [5], 79.7% (inactive); in experiment [6] (setting [9]) it was 56.4%; in experiment [6] (setting [10]), 79.7%. Moreover, the Her2 level in experiment [2] was 102% (inactive). The differential viability (reversal) in experiment [6] (H69AR cells + 2 uM doxorubicin) is 23.3% (inactive). The inhibition is -0.91% (inactive) in experiment [7] and -2.7% (inactive) in experiment [8].
With `COc1ccc2c(=O)c3c(=O)n(Cc4ccco4)c(-c4cc(OC)c(OC)c(OC)c4)nc3oc2c1`, the viability in experiment [1] is 67%; in experiment [3], 67% (inactive); in experiment [4], 67.9% (inactive); in experiment [5], 36.1% (active); in experiment [6] (setting [9]) it was 37.8%; in experiment [6] (setting [10]), 36.1%. Moreover, the Her2 level in experiment [2] was 82.5% (inactive). The differential viability (reversal) in experiment [6] (H69AR cells + 2 uM doxorubicin) was -1.67% (inactive). Besides, the inhibition was -2.53% (inactive) in experiment [7] and -10% (inactive) in experiment [8].
`COc1ccc2cc(CN(CCO)C(=O)c3ccc(Br)cc3)c(=O)[nH]c2c1`: the viability is 98% in experiment [1]; 98% (inactive) in experiment [3]; 90.2% (inactive) in experiment [4]; 110% (inactive) in experiment [5]; 90.3% in experiment [6] (setting [9]); 110% in experiment [6] (setting [10]). Further, the Her2 level in experiment [2] was 81.5% (inactive). For the same molecule, in experiment [6] (H69AR cells + 2 uM doxorubicin), the differential viability (reversal) is 19.2% (inactive). Moreover, the inhibition is -4.93% (inactive) in experiment [7] and 5.41% (inactive) in experiment [8].
